ChEMBL document CHEMBL2321839, “Novel limonene and citral based 2,5-disubstituted-1,3,4-oxadiazoles: a natural product coupled approach to semicarbazones for antiepileptic activity” (Bioorg Med Chem Lett, 2013)
The source made the active and inactive calls. No cut-off for these calls is given here.

Tests used:
Rattus norvegicus [1] = experiment: Antiepileptic activity in Wistar rat assessed as GABA level in medulla oblangata per 100 mg at 30 mg/kg ip after 2 hrs (reference value: 31.86 +/- 4.65 ug); format: functional, Medulla oblongata; conditions: route intraperitoneal
Rattus norvegicus [2] = experiment: Antiepileptic activity in Wistar rat assessed as GABA level in midbrain per 100 mg at 30 mg/kg ip after 2 hrs (reference value: 35.42 +/- 2.14 ug); format: functional; conditions: route intraperitoneal
Rattus norvegicus [3] = experiment: Antiepileptic activity in Wistar rat assessed as GABA level in cerebellum per 100 mg at 30 mg/kg ip after 2 hrs (reference value: 23.48+/- 2.48 ug); format: functional; conditions: route intraperitoneal
Mus musculus [4] = experiment: Antiepileptic activity in ip dosed Swiss albino mouse assessed as protection against scPTZ-induced seizures after 0.5 hrs; format: functional; conditions: read-out: MED
Summary of the method: (§1)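 Male Swiss albino mice (18–25 g), compounds given ip at 30, 100 and 300 mg/kg. Seizures induced by maximal electroshock (MES) or subcutaneous pentylenetetrazole (scPTZ). Protection scored at 0.5 and 4.0 h after dosing.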

Mus musculus [5] = experiment: Antiepileptic activity in Swiss albino mouse assessed as protection against maximal-electric shock-induced seizures at 300 mg/kg, ip measured after 4 hrs; format: functional, organism-based; parameters: dose 300 mg/kg; summary of the method: as §1
Rattus norvegicus [6] = experiment: Antiepileptic activity in Wistar rat assessed as protection against scSTY-induced seizures at 300 mg/kg, ip measured after 4 hrs; format: functional, organism-based; parameters: dose 300 mg/kg
Summary of the method: (§2)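 Male Wistar rats (100–150 g), compounds given ip at 30, 100 and 300 mg/kg. Seizures induced by subcutaneous strychnine (scSTY). Activity read 0.5 and 4.0 h after dosing. Reported as the minimal dose active in at least half of the animals; a dash means no activity at 300 mg/kg.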

Mus musculus [7] = experiment: Neurotoxicity against Swiss albino mouse by rotarod test at 300 mg/kg, ip after 0.5 hrs; format: toxicity, organism-based; parameters: dose 300 mg/kg, route intraperitoneal; conditions: in vivo
Summary of the method: (§3)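 Acute neurotoxicity tested by rotorod in male Swiss albino mice (18–25 g) given 30, 100 or 300 mg/kg ip. Read at 0.5 and 4.0 h post-dose. Result is the minimal dose causing toxicity in half or more of the animals; a dash means none up to 300 mg/kg.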

Mus musculus [8] = experiment: Neurotoxicity against Swiss albino mouse by rotarod test at 300 mg/kg, ip after 4 hrs; format: toxicity, organism-based; parameters: dose 300 mg/kg, route intraperitoneal; conditions: in vivo; summary of the method: as §3
Mus musculus [9] = experiment: Antiepileptic activity in ip dosed Swiss albino mouse assessed as protection against scPTZ-induced seizures after 4 hrs; format: functional; conditions: read-out: MED; summary of the method: as §1
Rattus norvegicus [10] = experiment: Antiepileptic activity in ip dosed Wistar rat assessed as protection against scSTY-induced seizures after 0.5 hrs; format: functional; conditions: read-out: MED
Summary of the method: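 Subcutaneous strychnine seizure test in Wistar rats (male, 100–150 g), compounds given ip at 30, 100 and 300 mg/kg. Protection read 0.5 and 4.0 h after dosing.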

Mus musculus [11] = experiment: Antiepileptic activity in Swiss albino mouse assessed as protection against maximal-electric shock-induced seizures at 300 mg/kg, ip measured after 0.5 hrs; format: functional, organism-based; parameters: dose 300 mg/kg; summary of the method: as §1
Mus musculus [12] = experiment: Antiepileptic activity in Swiss albino mouse assessed as protection against scPTZ-induced seizures at 300 mg/kg, ip measured after 4 hrs; format: functional, organism-based; parameters: dose 300 mg/kg; summary of the method: as §1
Mus musculus [13] = experiment: Antiepileptic activity in ip dosed Swiss albino mouse assessed as protection against maximal-electric shock-induced seizures after 0.5 hrs; format: functional; conditions: read-out: MED; summary of the method: as §1
Mus musculus [14] = experiment: Antiepileptic activity in ip dosed Swiss albino mouse assessed as protection against maximal-electric shock-induced seizures after 4 hrs; format: functional; conditions: read-out: MED; summary of the method: as §1
Rattus norvegicus [15] = experiment: Antiepileptic activity in Wistar rat assessed as protection against scSTY-induced seizures at 300 mg/kg, ip measured after 0.5 hrs; format: functional, organism-based; parameters: dose 300 mg/kg; summary of the method: as §2
Mus musculus [16] = experiment: Neurotoxicity against ip dosed Swiss albino mouse after 4 hrs by rotarod test; format: toxicity, organism-based; conditions: in vivo; summary of the method: as §3
Mus musculus [17] = experiment: Neurotoxicity against ip dosed Swiss albino mouse after 0.5 hrs by rotarod test; format: toxicity, organism-based; conditions: in vivo; summary of the method: as §3
Rattus norvegicus [18] = experiment: Antiepileptic activity in Wistar rat assessed as GABA level in cerebellum per 100 mg at 100 mg/kg ip after 2 hrs (reference value: 23.48+/- 2.48 ug); format: functional; conditions: route intraperitoneal
Rattus norvegicus [19] = experiment: Neurotoxicity in Wistar rat at 30 mg/kg, po measured at 0.5 hrs by rotarod test; format: toxicity, organism-based; parameters: dose 30 mg/kg, route oral; conditions: in vivo
Summary of the method: (§4)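 Neurotoxicity assessed in Wistar rats (100–150 g) after a 30 mg/kg oral dose, read at 0.25, 0.5, 1, 2 and 4 h.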

Mus musculus [20] = experiment: Antiepileptic activity in Swiss albino mouse assessed as protection against scPTZ-induced seizures at 300 mg/kg, ip measured after 0.5 hrs; format: functional, organism-based; parameters: dose 300 mg/kg; summary of the method: as §1
Rattus norvegicus [21] = experiment: Antiepileptic activity in Wistar rat assessed as protection against maximal electric shock-induced seizures at 30 mg/kg, po measured at 2 hrs; format: functional
Summary of the method: (§5)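 Single oral dose of 30 mg/kg in Wistar rats (100–150 g), tested by MES challenge at 0.25, 0.5, 1, 2 and 4 h.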

Rattus norvegicus [22] = experiment: Antiepileptic activity in Wistar rat assessed as protection against maximal electric shock-induced seizures at 30 mg/kg, po measured at 0.5 hrs; format: functional; summary of the method: as §5
Rattus norvegicus [23] = experiment: Antiepileptic activity in Wistar rat assessed as GABA level in midbrain per 100 mg at 100 mg/kg ip after 2 hrs (reference value: 35.42 +/- 2.14 ug); format: functional; conditions: route intraperitoneal
Rattus norvegicus [24] = experiment: Antiepileptic activity in Wistar rat assessed as GABA level in medulla oblangata per 100 mg at 100 mg/kg ip after 2 hrs (reference value: 31.86 +/- 4.65 ug); format: functional, Medulla oblongata; conditions: route intraperitoneal
Rattus norvegicus [25] = experiment: Neurotoxicity in Wistar rat at 30 mg/kg, po measured at 2 hrs by rotarod test; format: toxicity, organism-based; parameters: dose 30 mg/kg, route oral; conditions: in vivo; summary of the method: as §4
Rattus norvegicus [26] = experiment: Neurotoxicity in Wistar rat at 30 mg/kg, po measured at 4 hrs by rotarod test; format: toxicity, organism-based; parameters: dose 30 mg/kg, route oral; conditions: in vivo; summary of the method: as §4
Rattus norvegicus [27] = experiment: Antiepileptic activity in Wistar rat assessed as protection against maximal electric shock-induced seizures at 30 mg/kg, po measured at 0.25 hrs; format: functional; summary of the method: as §5
Rattus norvegicus [28] = experiment: Neurotoxicity in Wistar rat at 30 mg/kg, po measured at 1 hr by rotarod test; format: toxicity, organism-based; parameters: dose 30 mg/kg, route oral; conditions: in vivo; summary of the method: as §4
Rattus norvegicus [29] = experiment: Antiepileptic activity in Wistar rat assessed as protection against maximal electric shock-induced seizures at 30 mg/kg, po measured at 4 hrs; format: functional; summary of the method: as §5
Rattus norvegicus [30] = experiment: Antiepileptic activity in ip dosed Wistar rat assessed as protection against scSTY-induced seizures after 4 hrs; format: functional; conditions: read-out: MED; summary of the method: as §2
Rattus norvegicus [31] = experiment: Antiepileptic activity in Wistar rat assessed as protection against maximal electric shock-induced seizures at 30 mg/kg, po measured at 1 hr; format: functional; summary of the method: as §5
Rattus norvegicus [32] = experiment: Neurotoxicity in Wistar rat at 30 mg/kg, po measured at 0.25 hrs by rotarod test; format: toxicity, organism-based; parameters: dose 30 mg/kg, route oral; conditions: in vivo; summary of the method: as §4

SMILES	minimal effective dose (Mus musculus [4]) [mg/kg]	Activity (Mus musculus [7])	Activity (Mus musculus [8])	minimal effective dose (Mus musculus [9]) [mg/kg]	minimal effective dose (Mus musculus [13]) [mg/kg]	minimal effective dose (Mus musculus [14]) [mg/kg]	Activity (Rattus norvegicus [15])	Activity (Rattus norvegicus [18]) [µg]	Activity (Rattus norvegicus [19])	Activity (Rattus norvegicus [21]) [%]	Activity (Rattus norvegicus [22]) [%]	Activity (Rattus norvegicus [23]) [µg]	Activity (Rattus norvegicus [24]) [µg]	Activity (Rattus norvegicus [25])	Activity (Rattus norvegicus [26])	Activity (Rattus norvegicus [27]) [%]	Activity (Rattus norvegicus [28])	Activity (Rattus norvegicus [29])	minimal effective dose (Rattus norvegicus [30]) [mg/kg]	Activity (Rattus norvegicus [31]) [%]	also measured
CN1C(=O)CC(=O)N(c2ccccc2)c2cc(Cl)ccc21 [CLOBAZAM]																					Activity (Rattus norvegicus [1]): 47.53 µg; Activity (Rattus norvegicus [2]): 69.51 µg; Activity (Rattus norvegicus [3]): 35.44 µg
CCC1(C)CC(=O)NC1=O (stereo unspecified) [ETHOSUXIMIDE]	100	Non-toxic	Non-toxic	300																	Activity (Mus musculus [5]): inactive; Activity (Rattus norvegicus [6]): inactive; minimal effective dose (Rattus norvegicus [10]): 300 mg/kg; Activity (Mus musculus [11]): inactive
CCCC(CCC)C(=O)[O-].[Na+] [VALPROATE SODIUM]	300	Non-toxic	Non-toxic		300																Activity (Mus musculus [5]): inactive; Activity (Rattus norvegicus [6]): inactive; minimal effective dose (Rattus norvegicus [10]): 300 mg/kg; Activity (Mus musculus [12]): inactive
NC(=O)N1c2ccccc2C=Cc2ccccc21 [CARBAMAZEPINE]	100			300	30	100	inactive														MTC (Mus musculus [16]): 300 mg/kg; MTC (Mus musculus [17]): 100 mg/kg; Activity (Rattus norvegicus [6]): inactive
CC(C)=CC/C=C(/C)C/C=N/NC(=O)Nc1nnc(-c2ccc([N+](=O)[O-])cc2)o1		Non-toxic	Non-toxic	300	100	300	inactive	32.04	Non-toxic	25	0	62.56	36.72	Non-toxic	Non-toxic	50	Non-toxic	50%	300	25	Activity (Mus musculus [20]): inactive; Activity (Rattus norvegicus [32]): Non-toxic
C=C(C)[C@@H]1CC=C(C)/C(=N/NC(=O)Nc2nnc(-c3ccc([N+](=O)[O-])cc3)o2)C1	100	Non-toxic	Non-toxic	300	100	300	inactive	28.64	Non-toxic	50	25	66.6	48.59	Non-toxic	Non-toxic	75	Non-toxic	50%	300	25	Activity (Rattus norvegicus [32]): Non-toxic
C=C(C)[C@@H]1CC=C(C)/C(=N/NC(=O)Nc2nnc(-c3ccc(F)cc3)o2)C1		Non-toxic	Non-toxic	300	100	300	inactive	28.42	Non-toxic	25	25	43.56	42.4	Non-toxic	Non-toxic	25	0%	inactive	300	0	Activity (Mus musculus [20]): inactive; Activity (Rattus norvegicus [32]): Non-toxic
C=C(C)[C@@H]1CC=C(C)/C(=N/NC(=O)Nc2nnc(-c3ccc(O)cc3)o2)C1		Non-toxic	Non-toxic	300	100	300	inactive	30.64	Non-toxic	0	0	47.42	43.48	0%	Non-toxic	25	Non-toxic	50%	300	25	Activity (Mus musculus [20]): inactive; Activity (Rattus norvegicus [32]): Non-toxic
